Test results as given in ChEMBL document CHEMBL4138201, “Synthesis and biological evaluation of sulfur-containing shikonin oxime derivatives as potential antineoplastic agents” (Eur J Med Chem, 2018).

What was measured:
[1] = Cytotoxicity against human HSF cells after 48 hrs by MTT assay; assay type: cell-based
Outline: (§1)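 MTT colorimetric assay. Shikonin and 5-fluorouracil served as reference agents. IC₅₀ obtained by linear regression of each compound's concentration–response curve.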

[2] = system: Bel-7402; assay: Cytotoxicity against human Bel7402 cells after 48 hrs by MTT assay; assay type: functional, cell-based; settings: Bel-7402, 48 h; outline: as §1
[3] = system: MGC-803; assay: Cytotoxicity against human MGC803 cells after 48 hrs by MTT assay; assay type: functional, cell-based; settings: MGC-803, 48 h; outline: as §1
[4] = system: MCF7; assay: Cytotoxicity against human MCF7 cells after 48 hrs by MTT assay; assay type: functional, cell-based; settings: MCF7, 48 h; outline: as §1
[5] = system: HCT-15; assay: Cytotoxicity against human HCT15 cells after 48 hrs by MTT assay; assay type: functional, cell-based; settings: HCT-15, 48 h; outline: as §1

SMILES | IC50 [1] | IC50 [2] | IC50 [3] | IC50 [4] | IC50 [5]
CCCCCCSC(CC=C(C)C)c1cc(OC)c2c(c1OC)/C(=N/O)C=C/C2=N\O (stereo not given) | > 50 µM | 11.7 µM | 6.73 µM | 34.6 µM | 3.46 µM
O=c1[nH]cc(F)c(=O)[nH]1 [FLUOROURACIL] | > 50 µM | 20.9 µM | > 50 µM | 29 µM | 7.53 µM
COc1ccc(C(=O)S[C@@H](CC=C(C)C)c2cc(OC)c3c(c2OC)/C(=N/O)C=C/C3=N\O)cc1OC | > 50 µM | 0.85 µM | 1.12 µM | 15.2 µM | 0.38 µM
COc1cc(C(CC=C(C)C)SC(=O)CC(C)C)c(OC)c2c1/C(=N/O)C=C/C2=N\O (stereo not given) | > 50 µM | 1.65 µM | 1.49 µM | 16.3 µM | 0.59 µM
CC(C)=CC[C@@H](O)C1=CC(=O)c2c(O)ccc(O)c2C1=O [SHIKONIN] | 1.25 µM | 1.24 µM | 1.51 µM | 2.4 µM | 0.86 µM
COc1cc(C(CC=C(C)C)SC/C=C(\C)CC/C=C(\C)CCC=C(C)C)c(OC)c2c1/C(=N/O)C=C/C2=N\O (stereo not given) | > 50 µM | 14.7 µM | 9.98 µM | 37.4 µM | 5.96 µM
CCCCCCCSC(CC=C(C)C)c1cc(OC)c2c(c1OC)/C(=N/O)C=C/C2=N\O (stereo not given) | > 50 µM | 8.15 µM | 5.51 µM | 30.6 µM | 1.97 µM
COc1cc([C@H](CC=C(C)C)SCCC(C)C)c(OC)c2c1/C(=N/O)C=C/C2=N\O | > 50 µM | 4.85 µM | 3.12 µM | 26.3 µM | 0.92 µM
COc1cc(C(CC=C(C)C)SC(=O)c2ccccc2Cl)c(OC)c2c1/C(=N/O)C=C/C2=N\O (stereo not given) | > 50 µM | 0.87 µM | 1.69 µM | 19.2 µM | 0.53 µM
CCCCSC(CC=C(C)C)c1cc(OC)c2c(c1OC)/C(=N/O)C=C/C2=N\O (stereo not given) | > 50 µM | 12.6 µM | 9.32 µM | 36 µM | 4.37 µM
COc1cc([C@@H](CC=C(C)C)SCCC(C)C)c(OC)c2c1/C(=N/O)C=C/C2=N\O | > 50 µM | 8.95 µM | 5.87 µM | 39.4 µM | 1.94 µM
COc1ccc(C(=O)S[C@H](CC=C(C)C)c2cc(OC)c3c(c2OC)/C(=N/O)C=C/C3=N\O)cc1OC | > 50 µM | 1.16 µM | 1.57 µM | 19.5 µM | 0.84 µM
COc1cc(C(CC=C(C)C)SC(=O)c2cccc(F)c2)c(OC)c2c1/C(=N/O)C=C/C2=N\O (stereo not given) | > 50 µM | 8.9 µM | 6.47 µM | 38.9 µM | 2.71 µM
COc1cc(C(=O)S[C@H](CC=C(C)C)c2cc(OC)c3c(c2OC)/C(=N/O)C=C/C3=N\O)cc(OC)c1OC | > 50 µM | 0.97 µM | 1.18 µM | 12.8 µM | 0.57 µM
COc1cc(C(CC=C(C)C)SC(=O)c2ccc(NC(=O)OC(C)(C)C)cc2)c(OC)c2c1/C(=N/O)C=C/C2=N\O (stereo not given) | > 50 µM | 9.17 µM | 6.56 µM | 32.4 µM | 3.39 µM
CCCCCCCCCCCCSC(CC=C(C)C)c1cc(OC)c2c(c1OC)/C(=N/O)C=C/C2=N\O (stereo not given) | > 50 µM | 34.3 µM | 31.6 µM | > 50 µM | 14.7 µM
COc1cccc(C(=O)SC(CC=C(C)C)c2cc(OC)c3c(c2OC)/C(=N/O)C=C/C3=N\O)c1 (stereo not given) | > 50 µM | 5.54 µM | 4.25 µM | 35.2 µM | 1.67 µM
COc1cc(C(CC=C(C)C)SC(=O)c2cccs2)c(OC)c2c1/C(=N/O)C=C/C2=N\O (stereo not given) | > 50 µM | 3.04 µM | 2.75 µM | 23.8 µM | 1.36 µM
COc1cc(C(CC=C(C)C)SC(=O)c2ccc([N+](=O)[O-])cc2)c(OC)c2c1/C(=N/O)C=C/C2=N\O (stereo not given) | > 50 µM | 12.6 µM | 9.3 µM | 44.7 µM | 5.09 µM
COc1cc(C(CC=C(C)C)SC(=O)c2ccc(F)cc2)c(OC)c2c1/C(=N/O)C=C/C2=N\O (stereo not given) | > 50 µM | 0.89 µM | 1.28 µM | 20.5 µM | 0.7 µM
CCCCCCCCCSC(CC=C(C)C)c1cc(OC)c2c(c1OC)/C(=N/O)C=C/C2=N\O (stereo not given) | > 50 µM | 13.8 µM | 9.86 µM | 37.8 µM | 4.09 µM
CCCCCCCCSC(CC=C(C)C)c1cc(OC)c2c(c1OC)/C(=N/O)C=C/C2=N\O (stereo not given) | > 50 µM | 6.37 µM | 2.29 µM | 25.7 µM | 1.25 µM

SMILES | IC50 [1] | IC50 [2] | IC50 [3] | IC50 [4] | IC50 [5]
COc1cc(C(CC=C(C)C)SC(C)=O)c(OC)c2c1/C(=N/O)C=C/C2=N\O (stereo not given) | > 50 µM | 3.65 µM | 2.49 µM | 23.5 µM | 1.22 µM
COc1cc(C(CC=C(C)C)SC(=O)c2ccc(C)cc2)c(OC)c2c1/C(=N/O)C=C/C2=N\O (stereo not given) | > 50 µM | 0.72 µM | 0.92 µM | 15.8 µM | 0.47 µM
COc1cc(C(CC=C(C)C)SC(=O)c2ccccc2F)c(OC)c2c1/C(=N/O)C=C/C2=N\O (stereo not given) | > 50 µM | 1.34 µM | 1.52 µM | 23 µM | 0.62 µM
COc1cc(C(CC=C(C)C)SC(=O)c2ccc(Cl)cc2)c(OC)c2c1/C(=N/O)C=C/C2=N\O (stereo not given) | > 50 µM | 1.16 µM | 1.45 µM | 20.4 µM | 0.82 µM
CCCCCC(=O)SC(CC=C(C)C)c1cc(OC)c2c(c1OC)/C(=N/O)C=C/C2=N\O (stereo not given) | > 50 µM | 22.4 µM | 16.9 µM | 45.7 µM | 7.21 µM
COc1cc(C(CC=C(C)C)SC(=O)c2cccnc2)c(OC)c2c1/C(=N/O)C=C/C2=N\O (stereo not given) | > 50 µM | 10.2 µM | 7.56 µM | 37.5 µM | 3.45 µM
COc1cc(C(CC=C(C)C)SC(=O)c2ccncc2)c(OC)c2c1/C(=N/O)C=C/C2=N\O (stereo not given) | > 50 µM | 26.8 µM | 19.4 µM | > 50 µM | 7.32 µM
COc1cc(C(CC=C(C)C)SC(=O)c2cccc(Cl)c2)c(OC)c2c1/C(=N/O)C=C/C2=N\O (stereo not given) | > 50 µM | 12.1 µM | 8.73 µM | 42.9 µM | 2.64 µM
COc1cc(C(CC=C(C)C)SC(=O)c2ccco2)c(OC)c2c1/C(=N/O)C=C/C2=N\O (stereo not given) | > 50 µM | 7.3 µM | 5.01 µM | 28.3 µM | 1.98 µM
COc1cc([C@H](CC=C(C)C)SC(=O)c2ccccc2)c(OC)c2c1/C(=N/O)C=C/C2=N\O | > 50 µM | 1.48 µM | 1.26 µM | 18.1 µM | 0.59 µM
COc1cc(C(CC=C(C)C)SC(=O)c2ccc(N)cc2)c(OC)c2c1/C(=N/O)C=C/C2=N\O (stereo not given) | > 50 µM | 1.26 µM | 2.45 µM | 19.4 µM | 1.68 µM
COc1cc(C(CC=C(C)C)SC(=O)c2ccc(C(F)(F)F)cc2)c(OC)c2c1/C(=N/O)C=C/C2=N\O (stereo not given) | > 50 µM | 7.12 µM | 5.97 µM | 30.5 µM | 2.75 µM
COc1cc(C(CC=C(C)C)SCC=C(C)C)c(OC)c2c1/C(=N/O)C=C/C2=N\O (stereo not given) | > 50 µM | 12.6 µM | 7.05 µM | 33.7 µM | 3.8 µM
CCCCCCCCCCSC(CC=C(C)C)c1cc(OC)c2c(c1OC)/C(=N/O)C=C/C2=N\O (stereo not given) | > 50 µM | 25.4 µM | 19.2 µM | 48.3 µM | 7.43 µM
COc1cc(C(CC=C(C)C)SC(=O)c2ccccc2)c(OC)c2c1/C(=N/O)C=C/C2=N\O (stereo not given) | > 50 µM | 1.2 µM | 1.28 µM | 17.4 µM | 0.63 µM
CCC(=O)SC(CC=C(C)C)c1cc(OC)c2c(c1OC)/C(=N/O)C=C/C2=N\O (stereo not given) | > 50 µM | 2.73 µM | 3.06 µM | 26.1 µM | 1.35 µM
COc1cc(C(=O)S[C@@H](CC=C(C)C)c2cc(OC)c3c(c2OC)/C(=N/O)C=C/C3=N\O)cc(OC)c1OC | > 50 µM | 0.63 µM | 0.97 µM | 11.8 µM | 0.34 µM
CCSC(CC=C(C)C)c1cc(OC)c2c(c1OC)/C(=N/O)C=C/C2=N\O (stereo not given) | > 50 µM | 20.1 µM | 12.5 µM | 44.2 µM | 7.15 µM
COc1ccccc1C(=O)SC(CC=C(C)C)c1cc(OC)c2c(c1OC)/C(=N/O)C=C/C2=N\O (stereo not given) | > 50 µM | 1.06 µM | 1.37 µM | 19.8 µM | 0.89 µM
COc1cc([C@@H](CC=C(C)C)SC(=O)c2ccccc2)c(OC)c2c1/C(=N/O)C=C/C2=N\O | > 50 µM | 2.97 µM | 2.67 µM | 25.5 µM | 1.06 µM
COc1cc(C(CC=C(C)C)SC(=O)C=C(C)C)c(OC)c2c1/C(=N/O)C=C/C2=N\O (stereo not given) | > 50 µM | 4.53 µM | 3.96 µM | 29.9 µM | 1.56 µM
